Experimental data published in the EternaBench riboswitch data.

System: MS2 coat protein
Assay: apparent Kd, MS2 coat protein; higher = weaker binding; RNA-MaP array; tryptophan 2.4 mM where present
In short: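 Designs were transcribed by stalled E. coli RNA polymerase on Illumina sequencing-chip clusters. They were titrated with SNAP-549-labelled MS2 coat protein from 0.7 or 1.5 nM, doubling to 3 µM, without and then with constant ligand. Buffer: 100 mM Tris-HCl pH 7.5, 80 mM KCl, 4 mM MgCl2, BSA, DTT, yeast tRNA, Tween-20. Green signal was normalised to red-channel RNA signal and control-cluster median Fmax. Apparent Kd is the median of filtered per-cluster binding-curve fits.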

[1] = designed as: OFF switch for tryptophan, no ligand
[2] = ligand present: tryptophan, designed as: OFF switch for tryptophan
[3] = designed as: ON switch for tryptophan, no ligand
[4] = ligand present: tryptophan, designed as: ON switch for tryptophan

Sequence	apparent Kd [1] [nM]	apparent Kd [2] [nM]	apparent Kd [3] [nM]	apparent Kd [4] [nM]
UAUUAUCAGUCGGCCGCCACUGACACAUGAGGAUCACCCAUGUAAUUUGGGUUAUAUAGAAAAUACAGGACCGGGACUAAGGCUA	260	276		
UAUCGUCAGACGGCCGCCACUAGAACAUGAGGAUCACCCAUGUAAGUGGCCGGUCUCCUCAUGACUAGGACCGGGUCUGACGAAU	8.69	9.94		
GAGCUCGUGGACUGGCGUGCUCCGCUCCGUCGAGGACCGGUACGGCCGCCACUCGACAUGAGGAUCACCCAUGUGUGAGCUCGCG	62.5	30.6		
UUUUACGGCGAUCUGGGUUUACCAGAUCGGCGAGGACCGGUACGGCCGCCACUCGUGUUUCUUUGACAUGAGGAUCACCCAUGUA			26.9	16.2
AACAUGAGGAUCACCCAUGUCCCAUGUGAACGAGGACCGGUACGGCCGCCACUCGACUGAGGCGGCACAUGAGGAUCACCCACAU			170	314
CCUCAAUAGACGGCCGCCACUGAGACAUGAGGAUACAUGAGGAUCACCCAUGUGGGUGUGUCACGCAGGACCGGGUCAAGACCCG			523	514
AACAUGAGGAUCACCCAUGUGUCCUCGAAACGAGGACCGGUACGGCCGCCACUCGAAAUAAGCUGUUGACGAAAAGUCAGCAGCA	281	501		
AUAACCCUUGACUAAAACACUAAAUCAGUUCGAGGACCGGUACGGCCGCCACUCGUGUCAAGACAUGAGGAUCACCCAUGUACCU			35.8	23.3
AGUUACUCGAACAUGGUUGACGAGUGGCAACGAGGACCGGUACGGCCGCCACUCGAAUAAACAUGAGGAUCACCCAUGUACAAAU			135	104
AUUCAUGGAAACAUGACAUACAUAACCGGUCGAGGACCGGUACGGCCGCCACUCGGUUGGUGGCACAUGAGGAUCACCCAUGUUA			23.9	26.4
UUAUAAGUACCGGUCCUCAGAUCCUCAUGACGAGGACCGGUACGGCCGCCACUCGAAACAUGAGGAUCACCCAUGUAAUAAUAUU	22.1	20		
AUUGUCGUGUCGGCCGCCACUGUCAUGGUUUUCGUGGAAAACAUGAGGAUCACCCAUGUAAUUGACAGGACCGGGACAUGGCGGC	9.29	10.4		
GGUUACUCUACGGCCGCCACUGAUAAAUAAUAAACCUGUACAUAAACAUGAGGAUCACCCAUGUACAGGACCGGGUAGUGUAACC			32.8	24.1
GGAGUAGAUGCGGCCGCCACUUUCUCAAGACACUACAUGAGGAUCACCCAUGUCCAUUCUACACUAAGGACCGGGCAUCCCAUGG			54.3	39.5
UAAUCAGUGCCGGUUCUCGGAUCCUCAUGUCGAGGACCGGUACGGCCGCCACUCGGAACAUGAGGAUCACCCAUGUAAUAAUAAU	97.3	92.7		
ACAUUAGCCACGGCCGCCACUGCCUUAUGAUUAUAAGGAUUAAUGAACAUGAGGAUCACCCAUGUCAGGACCGGGUGCCUACCAU			22	20.7
AACGCGGUGAUGGUAGCCGGACGCUAGGUACGAGGACCGGUACGGCCGCCACUCGGAGUCCUACGACAUGAGGAUCACCCAUGUA			127	67.5
AUAAUAAUCAUGGGUGAAGGUCCUCGCAAACGAGGACCGGUACGGCCGCCACUCGAACAUGAGGAUCACCCAUGUGUGAGGACCU			58.8	36.9
AAUUAAACAUCGGCCGCCACUUACUCAUGAGGUAACAACAUGAGGAUCACCCAUGUUUGAGGAUCAAGGACCGGGAUGUAAUUUU			29.8	22.2
CUACAUUUGUAGAAACCGGUCAACAAUAAUCGAGGACCGGUACGGCCGCCACUCGUAUAAUUUAAUACAUGAGGAUCACCCAUGU			14.9	15.4

Sequence	apparent Kd [1] [nM]	apparent Kd [2] [nM]	apparent Kd [3] [nM]	apparent Kd [4] [nM]
AACAUGAGGAUCACCCAUGUGUCCUCGAAACGAGGACCGGUACGGCCGCCACUCGAAGCAUGUUGACGAAAAGUCAGCAUGCAAA	318	1060		
AGUUAUUCGAACAUGGUUGACGAGUGGCAACGAGGACCGGUACGGCCGCCACUCGAAUAAACAUGAGGAUCACCCAUGUACAAAU			342	287
AAUUUAUGGUUCUUGAUGUAGUAUCUAUUUCGAGGACCGGUACGGCCGCCACUCGUAAAUUACAUGAGGAUCACCCAUGUUAGCU	24.6	29.5		
GCGUGGUCUGCGGCCGCCACUCAAGGAGCUACAUAGCUCCUAGACAUGAGGAUCACCCAUGUCGCGAGGACCGGGUAGAUUCUCC			96	30.8
GCUAGGUCAUCGGCCGCCACUAUUAGUGGUUCGAACAUGAGGAUCACCCAUGUGCCACAUGCGCAUAGGACCGGGAUGACCUAGC			12.7	9.42
GAGUAGAGGACGGCCGCCACUGAACAUGAGGAUCACCCAUGUCGUGAUCCGUUACCUAAAGAAGAUAGGACCGGGUCAUGUACUC	27.3	28.7		
CACGCACGAUCGGCCGCCACUCAUGUAGCUUACAUGAGGAUCACCCAUGUAUUUUCUUUCUUAUAGAGGACCGGGAUCGUGCGUG			17.6	15.3
GUUGUAUACUCGGCCGCCACUGAGAGAGUCAUGUAAACAUGAGGAUCACCCAUGUAAUAUAUAUACAGGACCGGGAGUAUGGUAA	15	12.9		
AGUUUGGACUCGGCCGCCACUCGUGAUGCUUUGGCACAUGAGGAUCACCCAUGUGGUCGGCCUUAGAGGACCGGGAGUACCAGCC			405	43
CUAUAUAUAUCGGCCGCCACUUACUCAUGAGGUAACAACAUGAGGAUCACCCAUGUUUGAGGAUCAAGGACCGGGAUAUAUAUAG			27.4	16.6
ACGUUGAAGUCGGCCGCCACUGAUUUCAUGUUCAACAUGAGGAUCACCCAUGUACCUUAUGUUAACAGGACCGGGACGUAUACGA			479	117
UCGUUUUAGUCGGCCGCCACUGUAUGCAUGUUUAACAUGAGGAUCACCCAUGUCCCGUUCUAUUUCAGGACCGGGACGUAAUCGA			525	344
CUCAUCCACGCGGCCGCCACUAUUUUUAGGUGUGGGUGUGACGUAUUACAUGAGGAUCACCCAUGUAGGACCGGGCGUGGAUGAG	385	485		
UUCGUAUUGUCGGCCGCCACUGCAACAUGAGGAUCACCCAUGUAAGAAUGGUUGUAAAUAUAUUACAGGACCGGGACAAUAGUAA	17.6	51.6		
AAUAUAUAGACGGCCGCCACUGGAACCAAUACAUGAGGAUCACCCAUGUGAAAAGGAUAGGUUCACAGGACCGGGUCUUCAUGUA			25.7	9.99
AAUUAUCAGUCGGCCGCCACUGACACAUGAGGAUCACCCAUGUAACUUGGGUUAAAUUUAAUAAACAGGACCGGGACAAAGGCUA	186	184		
AGCGUGCAUAGGAAAACUAUGUACGCAAAUCGAGGACCGGUACGGCCGCCACUCGUCCUCAACAUGAGGAUCACCCAUGUAAUAA	19.9	34.7		
CUUGGCUGUGCGGCCGCCACUGACUCAUCCUGCAUUACAUGAGGAUCACCCAUGUUGCGGCCUCCCAGGACCGGGCAUAGCCUGC			390	91.3
AAUAAUAAGGCGGCCGCCACUACACAUGAGGAUCACCCAUGUCUCGCGGGCUUGCGUUGGGAAUGUAGGACCGGGCCAAUAAUAA	24.3	18.3		
